Test results reported in ChEMBL document CHEMBL4052597, “Symmetrically Substituted Xanthone Amphiphiles Combat Gram-Positive Bacterial Resistance with Enhanced Membrane Selectivity” (J Med Chem, 2017).
≈ marks a conversion by molar mass, not a printed value. Calls of active or inactive are those of the source. The rule behind the calls is not given here. Peptide text beside a SMILES is read from it.

How the values were obtained:
Bacillus cereus = assay: Antibacterial activity against Bacillus cereus ATCC 11778 after 24 hrs by two fold dilution assay; assay type: functional; settings: ATCC 11778, 24 h
Summary of the method: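 Broth macro-dilution per CLSI in cation-adjusted Mueller-Hinton broth; compounds dissolved in DMF, diluted in PBS to 1000 µg/mL stock, then serial 2-fold dilutions in CA-MHB in tubes. Inoculum from 18-20 h TSA colonies (direct colony suspension), adjusted to about 5× 10^5 CFU/mL. MIC read after 24 h at 35 °C as lowest concentration with no visible growth; biological replicates.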

Staphylococcus aureus [1] = assay: Antibacterial activity against methicillin-resistant Staphylococcus aureus DM 9808R after 24 hrs by two fold dilution assay; assay type: functional
Summary of the method: (§1)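 CLSI broth macrodilution in cation-adjusted Mueller-Hinton broth. Compounds were dissolved in DMF and diluted in PBS to a 1000 µg/mL stock, then serially 2-fold diluted in CA-MHB. The inoculum came from colonies on 18-20 h TSA plates (direct colony suspension), adjusted to ~5×10^5 CFU/mL. Incubation was 24 h at 35 °C. MIC is the lowest concentration with no visible growth versus control. Biological replicates.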

Staphylococcus aureus [2] = assay: Antibacterial activity against methicillin-resistant Staphylococcus aureus DM 21455 after 24 hrs by two fold dilution assay; assay type: functional; settings: DM 21455, 24 h; summary of the method: as §1
Staphylococcus aureus [3] = assay: Antibacterial activity against Staphylococcus aureus DM 4001R after 24 hrs by two fold dilution assay; assay type: functional; summary of the method: as §1
Staphylococcus aureus [4] = assay: Ratio of MIC for Staphylococcus aureus ATCC 29213 after and before 15 serial passages; assay type: functional
Staphylococcus aureus [5] = assay: Antibacterial activity against Staphylococcus aureus ATCC 29213 infected in C57BL6 mouse cornea assessed as decrease in number of viable bacteria at 0.5% administered topically at 2 hrs interval for 4 times starting on day 1 post infection measured post last dose relative to control; assay type: functional
Staphylococcus aureus [6] = assay: Antibacterial activity against Staphylococcus aureus ATCC 700699 infected in C57BL6 mouse cornea assessed as decrease in number of viable bacteria at 0.5% administered topically at 2 hrs interval for 4 times starting on day 1 post infection measured post last dose relative to control; assay type: functional, Mu50
Staphylococcus aureus [7] = assay: Disruption of membrane in Staphylococcus aureus isolate DM4001R assessed as increase in ATP leakage at 4 times MIC after 1 hr by ATP bioluminescent assay relative to control; assay type: functional
Summary of the method: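 S. aureus DM4001 grown to exponential phase, washed three times in 20 mM PBS (pH 7), resuspended to OD600 0.2. Compound added, suspensions held 1 hour at 37 °C, then centrifuged. Supernatant mixed with luciferase/luciferin enzyme mix; extracellular ATP quantified by luminescence. Replicated.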

Staphylococcus aureus [8] = assay: Disruption of cytoplasmic membrane in Staphylococcus aureus isolate DM4001R at 2 times MIC after 3000 secs by SYTOX green dye based fluorescence assay; assay type: functional
Summary of the method: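 Clinical S. aureus isolate DM4001R incubated with SYTOX Green plus compound; membrane permeabilization read as increased fluorescence intensity. Measurements replicated.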

Lipid bilayer [9] = assay: Induction of membrane damage in DOPC/cholesterol large unilamellar vesicles assessed as calcein leakage at compound to lipid ratio of 1:16 after 1 hr by fluorescence assay relative to control
Summary of the method: (§2)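 100 nm calcein-loaded LUVs made by film hydration; lipid content set by total phosphorus assay. DOPC/cholesterol (3:1, w/w) mimics mammalian and DOPE/DOPG (3:1, w/w) bacterial membranes. Compound in DMF added at lipid-to-compound ratio 16 (6.25 µM compound), final DMF limited to 0.5%. Fluorescence monitored at ex 490/em 520 nm for 1 hour; replicated.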

Lipid bilayer [10] = assay: Induction of membrane damage in DOPE/DOPG large unilamellar vesicles assessed as calcein leakage at compound to lipid ratio of 1:16 after 1 hr by fluorescence assay relative to control; summary of the method: as §2

| SMILES | MIC (Bacillus cereus) | MIC (Staphylococcus aureus [1]) | MIC (Staphylococcus aureus [2]) | MIC (Staphylococcus aureus [3]) | other results |
| --- | --- | --- | --- | --- | --- |
| CCCCN(CCCC)CCCNC(=O)COc1cc(OCC=C(C)C)cc2oc3cc(OCC=C(C)C)cc(OCC(=O)NCCCN(CCCC)CCCC)c3c(=O)c12 | 6.25 µg/mL (≈ 7.36 µM) | 3.13 µg/mL (≈ 3.69 µM) | 3.13 µg/mL (≈ 3.69 µM) | 3.13 µg/mL (≈ 3.69 µM) | – |
| CCn1cc(C(=O)O)c(=O)c2cc(F)c(N3CCNCC3)cc21 [NORFLOXACIN] | – | – | – | – | Ratio (Staphylococcus aureus [4]): 128 |
| C[C@H]1COc2c(N3CCN(C)CC3)c(F)cc3c(=O)c(C(=O)O)cn1c23.C[C@H]1COc2c(N3CCN(C)CC3)c(F)cc3c(=O)c(C(=O)O)cn1c23.O [LEVOFLOXACIN] | – | – | – | – | Activity (Staphylococcus aureus [5]): 99.2% |
| COC(=O)[C@H](CCCNC(=N)N)NC(=O)COc1cc(OCC(=O)N[C@@H](CCCNC(=N)N)C(=O)OC)c2c(=O)c3c(OCC(=O)N[C@@H](CCCNC(=N)N)C(=O)OC)cc(OCC=C(C)C)cc3oc2c1 | 50 µg/mL (≈ 49.4 µM) | 50 µg/mL (≈ 49.4 µM) | 50 µg/mL (≈ 49.4 µM) | 50 µg/mL (≈ 49.4 µM) | – |
| COc1c(N2CCNC(C)C2)c(F)cc2c(=O)c(C(=O)O)cn(C3CC3)c12 (stereo not drawn) [GATIFLOXACIN] | – | – | – | – | Ratio (Staphylococcus aureus [4]): 64 |
| CCCOc1cc(OCC(=O)N[C@@H](CCCNC(=N)N)C(=O)OC)c2c(=O)c3c(OCC(=O)N[C@@H](CCCNC(=N)N)C(=O)OC)cc(OCCC)cc3oc2c1 | 25 µg/mL (≈ 31.2 µM) | 12.5 µg/mL (≈ 15.6 µM) | 12.5 µg/mL (≈ 15.6 µM) | 12.5 µg/mL (≈ 15.6 µM) | – |
| CC[C@H](C)[C@H](NC(=O)CN)C(=O)NCC(=O)N[C@@H](CCCCN)C(=O)N[C@@H](Cc1ccccc1)C(=O)N[C@@H](CC(C)C)C(=O)N[C@@H](CCCCN)C(=O)N[C@@H](CCCCN)C(=O)N[C@@H](C)C(=O)N[C@@H](CCCCN)C(=O)N[C@@H](CCCCN)C(=O)N[C@@H](Cc1ccccc1)C(=O)NCC(=O)N[C@@H](CCCCN)C(=O)N[C@@H](C)C(=O)N[C@@H](Cc1ccccc1)C(=O)N[C@H](C(=O)N[C@@H](CCCCN)C(=O)N[C@H](C(=O)N[C@@H](CC(C)C)C(=O)N[C@@H](CCCCN)C(=O)N[C@@H](CCCCN)C(=O)O)[C@@H](C)CC)C(C)C (H-GIGKFLKKAKKFGKAFVKILKK-OH) | 12.5 µg/mL (≈ 5.04 µM) | 25 µg/mL (≈ 10.1 µM) | 12.5 µg/mL (≈ 5.04 µM) | 12.5 µg/mL (≈ 5.04 µM) | Activity (Staphylococcus aureus [6]): 93.3% |
| COC(=O)[C@H](CCCCN)NC(=O)COc1cc(OCC=C(C)C)cc2oc3cc(OCC=C(C)C)cc(OCC(=O)N[C@@H](CCCCN)C(=O)OC)c3c(=O)c12 | 6.25 µg/mL (≈ 7.84 µM) | 12.5 µg/mL (≈ 15.7 µM) | 6.25 µg/mL (≈ 7.84 µM) | 12.5 µg/mL (≈ 15.7 µM) | Activity (Staphylococcus aureus [7]): 106.7%; Activity (Staphylococcus aureus [8]): Active; Activity (Lipid bilayer [9]): < 20%; Activity (Lipid bilayer [10]): 48.2% |
